Assay results as given in ChEMBL document CHEMBL1770062, “Synthesis and in vitro antitumor activity of new butenolide-containing dithiocarbamates” (Bioorg Med Chem Lett, 2011).

Legend:
Type in all cases: functional, cell-based
PC-3 = assay: Antitumor activity against human PC3 cells after 72 hrs by MTT assay
Summary of the method: (§1)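 Cells in RPMI 1640 with 10% FBS, 2 mm glutamine, penicillin and streptomycin were seeded at 5 × 10³ per well in 96-well plates. After 24 h at 37 °C the medium was replaced with medium holding compound at several concentrations, and cells were exposed for 72 h. MTT (5 mg/mL stock in PBS) was added for 4 h at 37 °C, formazan was dissolved in DMSO and absorbance read at 490 nm. IC50 was taken from dose–response curves, at least three independent experiments, mean ± SE.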

[1] = Antitumor activity against human EC9706 cells after 72 hrs by MTT assay; summary of the method: as §1
MCF7 = assay: Antitumor activity against human MCF7 cells after 72 hrs by MTT assay; summary of the method: as §1
HeLa = assay: Antitumor activity against human HeLa cells after 72 hrs by MTT assay; summary of the method: as §1
[2] = Antitumor activity against human SPC-A1 cells after 72 hrs by MTT assay; summary of the method: as §1
[3] = Homo sapiens, PC-3, 72 h, read-out: IC50
[4] = Homo sapiens, EC9706, 72 h, read-out: IC50
[5] = Homo sapiens, MCF7, 72 h, read-out: IC50
[6] = Homo sapiens, HeLa, 72 h, read-out: IC50
[7] = Homo sapiens, SPCA1, 72 h, read-out: IC50

Compound	IC50 (PC-3; [3])	IC50 [1, 4]	IC50 (MCF7; [5])	IC50 (HeLa; [6])	IC50 [2, 7]	IC50 (HeLa; hela)	IC50 ([2]; spc-a1)	IC50 (PC-3; pc-3)	IC50 ([1]; ec9706)	IC50 (MCF7; mcf7)
Cc1ccc(N2C(=S)SCC23COC(=O)C3)cc1 (centres undefined)	98.1 µM	> 50 µg/mL	> 50 µg/mL	> 50 µg/mL	> 50 µg/mL	–	–	–	–	–
CN(Cc1ccccc1)C(=S)SCC1=CC(=O)OC1	> 50 µg/mL	> 50 µg/mL	> 50 µg/mL	> 50 µg/mL	> 50 µg/mL	–	–	–	–	–
O=c1[nH]cc(F)c(=O)[nH]1 [FLUOROURACIL]	29.3 µM	20.3 µM	7.54 µM	41.5 µM	26.9 µM	–	–	–	–	–
CNC(=S)SCC1=CCOC1=O	76.5 µM	85.4 µM	83.1 µM	36.1 µM	43.9 µM	–	–	–	–	–
CCN(CC)C(=S)SCC1=CCOC1=O	57.1 µM	136 µM	121 µM	1.39 µM	87 µM	–	–	–	–	–
CC(C)N(C(=S)SCC1=CC(=O)OC1)C(C)C	> 50 µg/mL	49.2 µM	> 50 µg/mL	28.5 µM	> 50 µg/mL	–	–	–	–	–
O=C1CC2(CO1)CSC(=S)N2Cc1ccccc1 (centres undefined)	> 50 µg/mL	> 50 µg/mL	> 50 µg/mL	> 50 µg/mL	> 50 µg/mL	–	–	–	–	–
O=C1OCC=C1CSC(=S)NC1CCCCC1	> 50 µg/mL	> 50 µg/mL	180 µM	150 µM	> 50 µg/mL	–	–	–	–	–
CCNC(=S)SCC1=CCOC1=O	30.6 µM	44.4 µM	80.1 µM	–	–	Not Active	Not Active	–	–	–
CCN(CC)C(=S)SCC1=CC(=O)OC1	> 50 µg/mL	> 50 µg/mL	> 50 µg/mL	21 µM	57.1 µM	–	–	–	–	–
CN1CCN(C(=S)SCC2=CC(=O)OC2)CC1	> 50 µg/mL	35.8 µM	> 50 µg/mL	> 50 µg/mL	> 50 µg/mL	–	–	–	–	–
O=C1C=C(CSC(=S)N2CCCC2)CO1	> 50 µg/mL	106 µM	169 µM	> 50 µg/mL	60 µM	–	–	–	–	–
O=C1CC2(CO1)CSC(=S)N2C1CC1 (centres undefined)	> 50 µg/mL	> 50 µg/mL	> 50 µg/mL	28.7 µM	> 50 µg/mL	–	–	–	–	–
O=C1CC2(CO1)CSC(=S)N2c1ccc(Cl)cc1 (centres undefined)	> 50 µg/mL	32.6 µM	> 50 µg/mL	> 50 µg/mL	> 50 µg/mL	–	–	–	–	–
CN(C)C(=S)SCC1=CCOC1=O	147 µM	182 µM	> 50 µg/mL	114 µM	> 50 µg/mL	–	–	–	–	–
O=C1C=C(CSC(=S)N2CCOCC2)CO1	> 50 µg/mL	> 50 µg/mL	> 50 µg/mL	> 50 µg/mL	–	–	–	–	–	–
O=C1CC2(CO1)CSC(=S)N2c1ccccc1O (centres undefined)	> 50 µg/mL	> 50 µg/mL	> 50 µg/mL	> 50 µg/mL	> 50 µg/mL	–	–	–	–	–
O=C1OCC=C1CSC(=S)NC1CC1	117 µM	53.6 µM	94.9 µM	24.1 µM	57.5 µM	–	–	–	–	–
CC(C)NC(=S)SCC1=CCOC1=O	49.4 µM	59.4 µM	134 µM	137 µM	108 µM	–	–	–	–	–
O=C1OCC=C1CSC(=S)Nc1ccccc1	186 µM	16.2 µM	89.9 µM	111 µM	95.3 µM	–	–	–	–	–
CN1CCN(C(=S)SCC2=CCOC2=O)CC1	40.5 µM	14.3 µM	86.5 µM	0.77 µM	53.7 µM	–	–	–	–	–
O=C1OCC=C1CSC(=S)NCc1ccccc1	13.7 µM	34.3 µM	31.9 µM	15.1 µM	20.1 µM	–	–	–	–	–
O=C1CC2(CO1)CSC(=S)N2c1ccc(F)cc1 (centres undefined)	> 50 µg/mL	> 50 µg/mL	> 50 µg/mL	> 50 µg/mL	> 50 µg/mL	–	–	–	–	–
O=C1OCC=C1CSC(=S)N1CCOCC1	48.8 µM	26 µM	60.3 µM	2.43 µM	37.9 µM	–	–	–	–	–
O=C1OCC=C1CSC(=S)N1CCCC1	114 µM	14.4 µM	56.4 µM	2.63 µM	31.4 µM	–	–	–	–	–
Cc1ccc(NC(=S)SCC2=CCOC2=O)cc1	93.5 µM	91 µM	97.4 µM	5.44 µM	63.8 µM	–	–	–	–	–
CN(C)C(=S)SCC1=CC(=O)OC1	> 50 µg/mL	7.55 µM	159 µM	> 50 µg/mL	> 50 µg/mL	–	–	–	–	–
O=C1OCC=C1CSC(=S)Nc1ccc(Cl)cc1	–	–	–	–	–	Not Active	Not Active	Not Active	Not Active	Not Active
O=C1CC2(CO1)CSC(=S)N2c1ccccc1 (centres undefined)	> 50 µg/mL	128 µM	134 µM	18 µM	101 µM	–	–	–	–	–
